# FN deposit inh: inhibitors of fibronectin matrix deposition, primary screen, AH1F cells, Alexa488-fibronectin fluorescence, plate reader | inhibition, % at 12.6 µM | 350,000 tested, 0.086% active | AH1F fibroblasts, overnight;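 active means mean inhibition across replicates of 30% or more, regardless of how many single replicates reach that level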
#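 Test system: AH1F fibroblast monolayer depositing Alexa488-labelled fibronectin into matrix. Input: 10000 cells per well. Technique: fluorescence, ex 485 nm, em 525 nm. Buffer or medium: DMEM plus 2% serum, read in PBS. Timing: 1 h cell adhesion before compound, then overnight fibronectin incubation. Compound: single dose, pinned. Read-out basis: inhibition from reduced deposited-fibronectin fluorescence.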
# PAX8 inh HTS: inhibitors of PAX8-driven TPO luciferase reporter, primary screen, RMG-I cells, single concentration | 360,000 tested, 1.2% active | inhibition, % at 12.6 µM | SteadyGlo, 24 h;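 active means mean replicate inhibition at least 60% with every replicate also reaching 60%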;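 further: luciferase light reporting Pax8 driven TPO promoter activity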
# FGF22 binding-1: binders of human FGF22 protein, primary screen, FGF22 synaptogenesis inhibitor project, biophysical, thermal shift, single point. recombinant FGF22 thermal shift, SYPRO orange fluorescence; percent of sucrose octasulfate shift, DMSO zero. Fibroblast growth factor 22 (Homo sapiens), Q9HCT0. activity (Tm shift, normalised), % at 9.99 µM. 340,000 tested, 1.5% active;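 active means mean Tm shift, scaled 0 neutral to 100 positive control, at about 1.3% or above, every replicate too, limit read from the data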
# Target sequence (Q9HCT0 whole entry, looked up): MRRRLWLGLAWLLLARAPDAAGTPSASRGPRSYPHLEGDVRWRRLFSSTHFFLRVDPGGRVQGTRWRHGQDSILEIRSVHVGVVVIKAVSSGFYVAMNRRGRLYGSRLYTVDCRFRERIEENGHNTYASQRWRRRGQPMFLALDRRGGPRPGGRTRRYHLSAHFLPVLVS
# PGC1a acetyl inh: inhibitors of PGC1a acetylation signal, primary screen, cell-based, U2OS, AlphaScreen, inhibitor mode; AlphaScreen anti-acetyl-lysine; with virally co-expressed GCN5 acetyltransferase; inhibition, % at 15.6 µM; AID 651687, 2012; 350,000 tested, 0.17% active;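 active means every replicate shows inhibition of at least 40%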
# EWS-Fli inh: EWS/Fli-driven NR0B1 reporter inhibitors, primary screen, A673 cells, NR0B1 luciferase, luminescence, MLPCN library; viability-normalised; inhibition, % at 12.6 µM; 350,000 tested, 0.67% active; AID 651661, 2012;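 active means mean inhibition of at least 50% after viability correction, with every replicate also passing that limit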;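 further: firefly luciferase signal divided by Alamar Blue viability fluorescence both relative to DMSO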
# Env fusion inh: inhibitors of HIV-1 Env-driven cell-cell fusion, primary screen, HeLa-JRFL effector, CEM21 target cells, luciferase; AID 651610, 2012; 360,000 tested, 1.1% active; inhibition, % at 12.3 µM;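 active means mean replicate inhibition score of at least 50 and every replicate individually at or above 50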
# FGF22 binding-2: binders of human FGF22 protein, dose response, FGF22 synaptogenesis inhibitor project, biophysical, thermal shift, cherry-pick retest | shares compounds with FGF22 binding-1 | recombinant FGF22 thermal shift, SYPRO orange fluorescence | thermal shift activity, °C (ΔTm) at 38 µM | 1,000 tested, 2% active | AID 720646, 2013;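 active means fitted rise in melting shift crosses a set limit at or below the top valid dose tested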
# SYPRO no-protein: compound-only thermal shift signal without protein, dose response, artefact control for FGF22 binder project, biochemical, cherry-picked samples, RT-PCR instrument | AID 743019, 2013 | 1,000 tested, 2% active | AC50, µM (titrated, usually from 38 µM) | compound-only SYPRO orange thermal shift counter-screen, no protein | shares compounds with FGF22 binding-1;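 active means rising signal whose fitted curve reaches the 0.54 level within the top valid dose, showing a melting point, actives reach about 13 µM in these data; inactive means the rest, including activity in the opposite direction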; further: value is where the raw curve crosses a fixed level and not half-maximal
# A number is an active result; – = inactive; ? = inconclusive; · = no result shown; ! = not confirmed by another sample. Shown are actives, neighbours in structure and some others; about 3.1% of the full set was active somewhere.
SMILES,FN deposit inh,PAX8 inh HTS,FGF22 binding-1,PGC1a acetyl inh,EWS-Fli inh,Env fusion inh,FGF22 binding-2,SYPRO no-protein
O=C1C(Cl)=C(NS(=O)(=O)c2ccc([N+](=O)[O-])cc2)C(=O)c2ccccc21,–,–,1.9,–,–,–,–,–
CO[C@H]1CN(C)C(=O)c2cc(NS(=O)(=O)c3ccc(C)cc3)ccc2OC[C@@H](C)N(C(=O)NC(C)C)C[C@@H]1C,–,·,1.2,–,–,–,–,–
COc1cc(C)ccc1NC(=O)Cc1csc(NC(=O)Nc2ccccc2OC)n1,–,–,1.6,–,–,–,–,–
O=S(=O)(Nc1ccccc1OC(F)F)c1ccc(S(=O)(=O)N2CCCC2)cc1,–,–,3.2,–,–,·,–,–
C[C@H](CO)N1C[C@H](C)[C@@H](CN(C)C(=O)C2CC2)OCc2ccccc2-c2ccccc2C1=O,–,–,11,–,–,–,–,–
COc1cc(OC)cc(C(=O)Nc2ccc(S(=O)(=O)Nc3nc(C)cc(C)n3)cc2)c1,–,–,1.4,–,–,–,–,–
C[C@@H]1CN([C@H](C)CO)C(=O)Cc2cc(NC(=O)Nc3ccc(C(F)(F)F)cc3)ccc2O[C@@H]1CN(C)S(=O)(=O)c1ccc(Cl)cc1,·,·,–,–,–,–,·,·
O=C(CC1CC1)Nc1ccc2c(c1)[C@H]1C[C@@H](CC(=O)N3CCOCC3)O[C@H](CO)[C@H]1O2,–,–,–,–,–,·,·,·
C[C@H]1CN([C@@H](C)CO)C(=O)c2cccc(NC(=O)Nc3ccccc3)c2O[C@H]1CN(C)C(=O)NC1CCCCC1,·,–,–,–,–,·,·,·
CC(C)NC(=O)N1[C@H](CO)[C@H](c2ccccc2-c2ccc(F)cc2)[C@@H]1C#N,–,·,1.8,–,–,·,–,–
CCc1ccc(NC(=O)c2ccc(-n3cncn3)c([N+](=O)[O-])c2)cc1,–,–,2.3,–,–,–,–,–
CN(c1ccccc1)S(=O)(=O)c1cccc(NC(=O)c2ccc3ncsc3c2)c1,–,–,1.4,–,–,–,–,–
O=C(NCC[C@@H]1CC[C@@H](NC(=O)C2CCOCC2)[C@H](CO)O1)Nc1ccc(Cl)cc1,·,–,1.4,–,–,–,–,–
Nc1ccccc1N=Nc1ccccc1N,–,–,2.5,–,–,–,–,–
Cc1ccc(C(=O)Nc2nc(=O)n(C(=O)C3CC3)s2)cc1,·,·,1.3,–,–,·,–,–
Cc1noc(C)c1NC(=O)Nc1ccc2c(c1)CC(=O)N([C@H](C)CO)C[C@H](C)[C@@H](CN(C)C(=O)Nc1ccc(C(F)(F)F)cc1)O2,·,·,–,–,–,–,·,·
CN1C(=O)c2cc(NC(=O)c3cccc(F)c3)ccc2OC[C@H]2O[C@H](CC(=O)N3CCc4ccccc4C3)CC[C@@H]21,–,–,–,–,–,·,·,·
C[C@H]1CCCCO[C@@H](CN(C)C(=O)Nc2ccc(C(F)(F)F)cc2)[C@@H](C)CN([C@@H](C)CO)C(=O)c2cc(NC(=O)Nc3ccc(C(F)(F)F)cc3)ccc2O1,–,–,–,–,–,–,·,·
O=C(CC1CC1)N1CC2(C1)[C@@H](c1ccccc1)[C@@H](CO)N2S(=O)(=O)Cc1ccccc1,–,–,1.3,–,–,·,–,–
COc1cc(NC(=O)c2cnc(N)o2)cc(C(=O)Nc2cccc(C(F)(F)F)c2)c1,–,–,2.2!,·,–,–,–,–
CO[C@@H]1CN(C)C(=O)c2ccc(NS(=O)(=O)c3cn(C)cn3)cc2OC[C@H](C)NC[C@H]1C,–,–,–,–,–,–,·,·
COc1ccc2c(/C=N/NS(=O)(=O)c3ccc(C)cc3)c[nH]c2c1,–,–,2.7,–,–,–,–,–
CC(C)(C)[S@@](=O)N1Cc2cc(C(=O)NCc3ccccc3F)nc(-c3cccc(-c4ccncc4)c3)c2[C@H]1CCO,–,–,1.9,–,–,–,–,–
CCNS(=O)(=O)c1ccc(CCC(=O)N2CCN(Cc3ccccc3)CC2)cc1,–,–,–,–,–,–,·,·
C[C@H](CO)N1C[C@H](C)[C@@H](CN(C)C)Oc2ncc(C3=CCCC3)cc2C1=O,–,·,–,–,–,–,·,·
SMILES,FN deposit inh,PAX8 inh HTS,FGF22 binding-1,PGC1a acetyl inh,EWS-Fli inh,Env fusion inh,FGF22 binding-2,SYPRO no-protein
O=C(c1cccc(NC2=NC3CS(=O)(=O)CC3S2)c1)N1CCN(c2ncccn2)CC1 (stereo unspecified),–,–,12.0,–,–,–,–,–
CCOC(=O)C1=C(O)/C(=C/c2ccc(OCC(=O)O)c(OC)c2)SC1=Nc1ccc(OCC)cc1,·,–,–,·,–,–,·,·
O=C(Nc1cccc(-c2cnc3ccccc3n2)c1)c1ccncc1,–,–,1.3,–,–,–,–,–
Cc1ccc(S(=O)(=O)Nc2ccc3c(c2)C(=O)N([C@@H](C)CO)C[C@H](C)[C@H](CN(C)Cc2ccc4c(c2)OCO4)OCCCC[C@H](C)O3)cc1,·,–,–,·,–,–,·,·
O=C(NCCc1ccc2c(c1)OCCO2)c1cccc(F)c1,–,–,1.6,·,–,–,–,–
C[C@@H]1CN([C@H](C)CO)C(=O)Cc2cc(NC(=O)c3ccncc3)ccc2O[C@H]1CN(C)Cc1ccncc1,·,–,–,–,–,–,·,·
COc1ccc(NC(=O)CCCN2C(=O)CN(C)C2=O)c(OC)c1,–,–,15,–,–,–,·,–
CC(C)NC(=O)N(C)C[C@@H]1Oc2ncc(-c3ccccc3F)cc2C(=O)N([C@@H](C)CO)C[C@H]1C,·,·,–,–,–,–,·,·
O=c1oc(-c2ccc(O)c(O)c2)cc2cc(O)cc(O)c12,·,·,1.5,–,?,·,–,–
O=C(Cn1cc(COc2ccc(Br)cc2[N+](=O)[O-])nn1)c1ccc(O)cc1,·,–,1.7,·,–,·,–,–
CC(=O)N1[C@@H]2c3ccc(-c4ccccc4)c(=O)n3C[C@@H]2[C@@H](CO)[C@@H]1C(=O)N(C)C,·,–,–,–,–,·,·,·
COCC#Cc1ccc2c(c1)O[C@H](CN(C)C(=O)c1ccccc1)[C@@H](C)CN([C@@H](C)CO)S2(=O)=O,·,·,8.3,–,–,–,–,–

# High-throughput results as filed in PubChem.
